Reference: ChEMBL document CHEMBL1153796, “Isoprenylated chromone derivatives from the plant endophytic fungus Pestalotiopsis fici” (J Nat Prod, 2009)
pEC50, pIC50: −log10 of the molar value.

Key:
[1] = test system: HeLa; assay: Cytotoxicity against human HeLa cells after 48 hrs by MTT assay; assay type: functional, cell-based
Method in brief: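 Cells plated at 10^4/well and allowed to attach overnight. Exposed to compound dilutions from DMSO stock (vehicle 0.2% DMSO) for 4 h at 37 °C, then grown 48 h in fresh DMEM. MTT at 0.5 mg/mL added for 3 h, formazan dissolved in DMSO, absorbance at 540 nm; 5-fluorouracil as positive control.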

[2] = test system: Human immunodeficiency virus 1; assay: Antiviral activity against HIV1 infected human C8166 cells assessed as inhibition of viral replication after 4 days by p24 antigen capture ELISA; assay type: functional, organism-based; details: Human immunodeficiency virus 1, C8166, 96 h
[3] = test system: MCF7; assay: Cytotoxicity against human MCF7 cells after 48 hrs by MTT assay; assay type: functional, cell-based; details: MCF7, 48 h
[4] = test system: C8166; assay: Cytotoxicity against human C8166 cells after 4 days by MTT assay; assay type: cell-based; details: C8166, 96 h
Method in brief: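 C8166 cells seeded at 3 × 10^4/well with various compound concentrations in triplicate, 37 °C, 5% CO2, run alongside the HIV-1 assay.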

CC(C)=CC=C1C2=C(C[C@H](O)[C@@H]1O)C(=O)CC(C)(C)O2 (mixture of isomers)
pIC50 [1]: < 3.84 | pEC50 [2]: 4.05 | pIC50 [3]: < 3.84

O=c1[nH]cc(F)c(=O)[nH]1 [FLUOROURACIL]
pIC50 [1]: 5.00

CC(C)=CC[C@]12O[C@H]1[C@@H](O)CC1=C2OC(C)(C)CC1=O [PESTALOFICIOL F]
pIC50 [1]: < 3.84 | pEC50 [2]: < 4.00 | pIC50 [3]: < 3.84

CC1(C)CC(=O)C2=C(O1)C1=C[C@@H](C(C)(C)O)O[C@H]1[C@@H](O)C2 [PESTALOFICIOL I]
pIC50 [1]: < 3.87 | pEC50 [2]: < 4.00 | pIC50 [3]: 3.87

CC(C)=CCc1cc(O)cc2c1OC(C)(C)CC2=O [PESTALOFICIOL J]
pIC50 [1]: 4.67 | pEC50 [2]: 5.10 | CC50 [4]: > 100 µM | pIC50 [3]: < 3.81

CC(=O)OC1=CC(C)(C)Oc2c(CC=C(C)C)cc(O)cc21 [PESTALOFICIOL K]
pIC50 [1]: 4.00 | pEC50 [2]: 4.11 | pIC50 [3]: < 3.88

COC(=O)c1cc(OC)cc(O)c1C(=O)c1c(O)cc(C)c(C2=CC(C)(C)Oc3c(CC=C(C)C)cc(O)cc32)c1O [PESTALOFICIOL L]
pIC50 [1]: 5.06 | pEC50 [2]: < 4.00 | pIC50 [3]: 4.76
